From ChEMBL document CHEMBL4364254 (J Med Chem, 2019)

Legend:
[1] = Cmax in C57BL6 mouse plasma at 0.3 mg/kg, po measured at 1 hr post dose by LC-MS/MS analysis; assay type: ADME, organism-based; parameters: dose 0.3 mg/kg, route oral
Method in brief: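 Female C57BL6 mice, 8 weeks old, received a single oral dose of 0.3 mg/kg in 1% NMP/0.3% Tween 80 in 0.5% Na-CMC. […] Maximum observed concentrations are reported; plasma clearance and half-life come from PK analysis.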

[2] = Half life in Sprague-Dawley rat plasma at 1 mg/kg, po by LC-MS/MS analysis; assay type: ADME, organism-based
Cannabinoid receptor 1 = Cannabinoid receptor 1 (Homo sapiens, UniProt P21554); assay: Displacement of [3H]CP55940 from human CB1 receptor expressed in HEK293 cell membranes
Cannabinoid receptor 1, sequence (P21554 whole entry): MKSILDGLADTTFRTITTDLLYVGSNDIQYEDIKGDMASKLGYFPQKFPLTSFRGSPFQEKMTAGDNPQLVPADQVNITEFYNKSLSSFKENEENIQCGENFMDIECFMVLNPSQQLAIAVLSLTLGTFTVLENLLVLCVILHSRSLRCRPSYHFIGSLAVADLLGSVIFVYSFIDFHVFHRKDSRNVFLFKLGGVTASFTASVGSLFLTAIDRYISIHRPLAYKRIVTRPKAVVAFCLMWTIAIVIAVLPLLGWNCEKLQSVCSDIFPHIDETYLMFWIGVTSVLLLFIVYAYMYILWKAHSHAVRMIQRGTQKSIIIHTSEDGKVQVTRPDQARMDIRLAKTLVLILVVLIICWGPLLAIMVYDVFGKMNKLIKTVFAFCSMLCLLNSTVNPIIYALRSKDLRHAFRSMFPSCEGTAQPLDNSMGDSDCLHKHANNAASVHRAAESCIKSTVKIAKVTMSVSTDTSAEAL
Method in brief: (§1)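 Competition binding against [3H]CP55940 in membranes from HEK cells overexpressing human CB1 or CB2. Ki values are derived from displacement, and the same membrane format is used for both receptors. Values are averages of three to six independent measurements.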

Cannabinoid receptor 2 = Cannabinoid receptor 2 (Homo sapiens, UniProt P34972); assay: Displacement of [3H]CP55940 from human CB2 receptor expressed in HEK293 cell membranes; method in brief: as §1
Cannabinoid receptor 2, sequence (P34972 whole entry): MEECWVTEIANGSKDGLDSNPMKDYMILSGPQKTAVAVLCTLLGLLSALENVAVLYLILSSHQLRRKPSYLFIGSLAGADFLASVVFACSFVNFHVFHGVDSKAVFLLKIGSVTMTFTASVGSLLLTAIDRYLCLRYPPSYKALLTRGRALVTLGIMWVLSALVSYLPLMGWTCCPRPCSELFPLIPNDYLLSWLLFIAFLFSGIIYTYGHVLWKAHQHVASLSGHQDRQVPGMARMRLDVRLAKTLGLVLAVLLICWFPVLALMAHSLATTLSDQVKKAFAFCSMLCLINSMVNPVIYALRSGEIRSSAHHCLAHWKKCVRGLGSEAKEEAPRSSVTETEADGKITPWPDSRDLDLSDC

Homo sapiens = species on record: Homo sapiens; assay: Selectivity ratio of Ki for displacement of [3H]CP55940 from human CB2 receptor expressed in HEK293 cell membranes to Ki for displacement of [3H]CP55940 from human CB1 receptor expressed in HEK293 cell membranes
Method in brief: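 Competitive displacement of [3H]CP55940 from membranes of HEK cells overexpressing human CB1 or human CB2. A Ki was determined at each receptor, and selectivity was expressed as Ki(CB2)/Ki(CB1). Ki values are means of three to six independent measurements.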

SMILES | Cmax [1] | half-life [2] | Ki (Cannabinoid receptor 1) | Ki (Cannabinoid receptor 2) | Ratio Ki (Homo sapiens)
O=C(Nc1ccc(F)cc1F)NC1CCN(c2ncnc3c2nc(-c2ccccc2Cl)n3-c2ccc(Cl)cc2)CC1 | 1230 ng/mL | 12 h |  |  | 
O=C(NC1CCCCC1)NC1CCN(c2ncnc3c2nc(-c2ccccc2Cl)n3-c2ccc(Cl)cc2)CC1 |  |  | 1.4 nM | 4600 nM | 
O=C(NCC1CCCCC1)NC1CCN(c2ncnc3c2nc(-c2ccccc2Cl)n3-c2ccc(Cl)cc2)CC1 |  |  | 0.9 nM | 7600 nM | 
CC1(NC(=O)Nc2ccc(F)cc2F)CCN(c2ncnc3c2nc(-c2ccccc2Cl)n3-c2ccc(Cl)cc2)CC1 |  |  | 6 nM | > 10000 nM | 
O=C(NCC1CCCC1)NC1CCN(c2ncnc3c2nc(-c2ccccc2Cl)n3-c2ccc(Cl)cc2)CC1 |  |  |  | 3200 nM | 
CC(C)CN(C)C(=O)NC1CCN(c2ncnc3c2nc(-c2ccccc2Cl)n3-c2ccc(Cl)cc2)CC1 |  |  |  | 600 nM | 
CC1(NC(=O)Nc2ccccc2F)CCN(c2ncnc3c2nc(-c2ccccc2Cl)n3-c2ccc(Cl)cc2)CC1 |  |  | 4 nM | > 10000 nM | 
CC1(NS(=O)(=O)NC2CCCCC2)CCN(c2ncnc3c2nc(-c2ccccc2Cl)n3-c2ccc(Cl)cc2)CC1 |  |  | 9 nM | 740 nM | 82
CC1(NC(=O)NCc2ccccc2F)CCN(c2ncnc3c2nc(-c2ccccc2Cl)n3-c2ccc(Cl)cc2)CC1 |  |  | 15 nM | 1100 nM | 73
CCCN(CC(F)(F)F)C(=O)NC1CCN(c2ncnc3c2nc(-c2ccccc2Cl)n3-c2ccc(Cl)cc2)CC1 |  |  | 1.1 nM | 2800 nM | 2500
O=C(NC1CCN(c2ncnc3c2nc(-c2ccccc2Cl)n3-c2ccc(Cl)cc2)CC1)NC1(C(F)(F)F)CCCC1 |  |  | 6.3 nM | > 10000 nM | 
CC1(NC(=O)Nc2ccc(OC(F)F)nc2)CCN(c2ncnc3c2nc(-c2ccccc2Cl)n3-c2ccc(Cl)cc2)CC1 |  |  | 81 nM | > 10000 nM | 
CC1(NC(=O)NC2CCCCC2)CCN(c2ncnc3c2nc(-c2ccccc2Cl)n3-c2ccc(Cl)cc2)CC1 |  |  | 13 nM | > 10000 nM | 
COCCN(C)C(=O)NC1CCN(c2ncnc3c2nc(-c2ccccc2Cl)n3-c2ccc(Cl)cc2)CC1 |  |  |  | 2300 nM | 
O=C(NC1CCCC1)NC1CCN(c2ncnc3c2nc(-c2ccccc2Cl)n3-c2ccc(Cl)cc2)CC1 |  |  |  | > 10000 nM | 
O=C(NCC1CCC(F)(F)CC1)NC1CCN(c2ncnc3c2nc(-c2ccccc2Cl)n3-c2ccc(Cl)cc2)CC1 |  |  | 26 nM | > 10000 nM | 
O=C(NCc1ccccc1F)NC1CCN(c2ncnc3c2nc(-c2ccccc2Cl)n3-c2ccc(Cl)cc2)CC1 |  |  |  | 220 nM | 
O=C(NCC1CCCCC1)NC1CCN(c2ncnc3c2nc(-c2ccccc2Cl)n3-c2ccc(C(F)(F)F)nc2)CC1 |  |  | 730 nM |  | 
CCCN(C)C(=O)NC1CCN(c2ncnc3c2nc(-c2ccccc2Cl)n3-c2ccc(Cl)cc2)CC1 |  |  |  | 630 nM | 
CC1(NC(=O)NC2CCC(F)(F)CC2)CCN(c2ncnc3c2nc(-c2ccccc2Cl)n3-c2ccc(Cl)cc2)CC1 |  |  | 17 nM | > 10000 nM | 
CC1(NC(=O)NC2CCN(c3ncnc4c3nc(-c3ccccc3Cl)n4-c3ccc(Cl)cc3)CC2)CCC(F)(F)CC1 |  |  | 5 nM | 7500 nM | 
O=C(NC1CCN(c2ncnc3c2nc(-c2ccccc2Cl)n3-c2ccc(Cl)cc2)CC1)N1CCCCC1 |  |  | 1.2 nM | 400 nM | 330
